Measured values pooled from the literature.
Compare with care: the assays were run in different laboratories.
AURKA: Aurora kinase A (AURKA, Homo sapiens, UniProt O14965)
CYP51: Sterol 14-alpha demethylase (CYP51, Trypanosoma cruzi, UniProt Q7Z1V1)
MTNR1A: Melatonin receptor type 1A (MTNR1A, Homo sapiens, UniProt P48039)
FLT3: Receptor-type tyrosine-protein kinase FLT3 (FLT3, Homo sapiens, UniProt P36888)
HTR2C: 5-hydroxytryptamine receptor 2C (HTR2C, Homo sapiens, UniProt P28335)
F2 trypsin-like site: Prothrombin, trypsin-like site (F2, Bos taurus, UniProt P00735)
Tmem97: Sigma intracellular receptor 2 (Tmem97, Rattus norvegicus, UniProt Q5U3Y7)

SMILES	target	test	setting	quantity	result
Cc1cc(Nc2cc3ncccc3c(N[C@@H]3C[C@H]4CC[C@@H](C3)N4CCC#N)n2)n[nH]1	AURKA	binding, competition with immobilised ligand	–	Kd	0.066 µM
O=C(O[C@H](Cn1ccnc1)c1ccccc1)c1ccc(-c2ccccc2)cc1	CYP51	binding	–	Kd	0.046 µM
COc1ccc(-c2nsc(NC(=O)[C@@H]3C[C@H]3C)c2C)cc1	Metabotropic glutamate receptor 1 (Grm1, Rattus norvegicus, UniProt P23385)	ligand displacement, radioligand	–	Ki	0.0006 µM
O=C(Nc1ccc(Sc2ccc([N+](=O)[O-])cc2)cc1)O[C@H](Cn1ccnc1)c1ccc(Cl)cc1	CYP51	binding	–	Kd	0.162 µM
COc1ccc2[nH]cc(CCNC(C)=O)c2c1I	MTNR1A	β-arrestin recruitment, agonist	–	EC50	0.0525 µM
Fc1ccc(Nc2nccc(NC3CCCCC3)n2)cc1	FLT3	enzyme activity, inhibitor	–	IC50	3.3 µM
CCc1nc2cc(OCCCCN3CCC(c4cccc(Cl)c4Cl)CC3)ccc2s1	HTR2C	cell-free assay, radioligand	–	Ki	0.21 µM
COc1cccc(-c2cccc(Nc3nccc(NC(C)C)n3)c2)c1	FLT3	enzyme activity, inhibitor	–	IC50	6.97 µM
COC(=O)c1sc(N(C)Cc2ccc(OC)c(O)c2)nc1Cl	MTNR1A	cAMP, agonist, luciferase	–	EC50	0.0145 µM
O=C(NCCc1cccc2ccccc12)C1CCC1	MTNR1A	β-arrestin recruitment, agonist	–	EC50	0.288 µM
COc1cccc2c1CCN(C(=O)c1cc(=O)n(C)cc1Br)C2	MTNR1A	cAMP, agonist, luciferase	–	EC50	0.0963 µM
COCC(C)Nc1ccnc(Nc2cccc(-c3cccnc3)c2)n1 (centres unmarked)	FLT3	enzyme activity, inhibitor	–	IC50	< 0.006 µM
COC(=O)c1cc(CSc2nnc(C3CC3)[nH]2)cs1	MTNR1A	cAMP, agonist, luciferase	–	EC50	0.00757 µM
CC(C)(C)[C@H](NC(=O)[C@H](CCONC(=N)N)NC(=O)Cc1ccc(CN)cc1)C(=O)N[C@@H](CCONC(=N)N)C(=O)NCc1ccc(C(=N)N)cc1	F2 trypsin-like site	enzyme activity, inhibitor	pH 8	Ki	25 µM
COc1cc2c(cc1OC)CN(CCCCn1ccc3c(OC)cccc31)C2	Tmem97	ligand displacement, radioligand	cell membranes	Ki	0.0063 µM
c1cncc(-c2cccc(Nc3nccc(NC4CCNCC4)n3)c2)c1	FLT3	enzyme activity, inhibitor	–	IC50	0.008 µM
COC(=O)c1cc(Cn2ccc(C(C)=O)n2)c(C)s1	MTNR1A	cAMP, agonist, luciferase	–	EC50	0.0749 µM
Cc1cnc(-c2ccc(-c3ccc(NC(=O)Nc4c(F)cc(F)cc4F)cc3F)c3c2C(=O)NC3)[nH]1	AURKA	binding, competition with immobilised ligand	–	Kd	0.0029 µM
O=C(NCCN1CCCCC1)c1cc(Br)ccc1O	Tmem97	ligand displacement, radioligand	cell membranes	Ki	> 10 µM
CC(C)(C)[C@H](NC(=O)[C@H](CCONC(=N)N)NC(=O)Cc1ccc(CN)cc1)C(=O)N[C@@H](CCCCN)C(=O)NCc1ccc(C(=N)N)cc1	F2 trypsin-like site	enzyme activity, inhibitor	pH 8	Ki	10 µM
CC(C)c1ccc(NC(=O)O[C@H](Cn2ccnc2)c2ccc(F)cc2)cc1	CYP51	binding	–	Kd	0.032 µM

SMILES	target	test	setting	quantity	result
COc1ccc2c(c1)C(CNC(N)=O)Cc1ccccc1C2 (centres unmarked)	MTNR1A	GTPγS binding, agonist, radiometric	cell membranes	EC50	0.0282 µM
c1cncc(-c2cccc(Nc3nccc(NC4CCCC4)n3)c2)c1	FLT3	enzyme activity, inhibitor	–	IC50	0.013 µM
CCOc1ccc(CNc2cccnc2)cc1	MTNR1A	cAMP, agonist, luciferase	–	EC50	0.0635 µM
c1ccc(-c2ccc(Nc3nccc(NC4CCCCC4)n3)cc2)nc1	FLT3	enzyme activity, inhibitor	–	IC50	1.88 µM
COc1ccc2c(c1)N(Cc1cccc3[nH]ccc13)CCO2	MTNR1A	cAMP, agonist, luciferase	–	EC50	0.0208 µM
CCC(=O)NC1Cc2ccccc2C(c2ccccc2)C1 (centres unmarked)	MTNR1A	cAMP, agonist, TR-FRET	–	EC50	0.282 µM
CC(C)Nc1ccnc(Nc2ccc(-c3ccccc3)cc2)n1	FLT3	enzyme activity, inhibitor	–	IC50	15 µM
COc1ccc2c(c1)N(Cc1cc(=O)c(OC)co1)CCO2	MTNR1A	cAMP, agonist, luciferase	–	EC50	0.00056 µM
COc1cc2c(CCNC(C)=O)c(I)[nH]c2cc1[N+](=O)[O-]	MTNR1A	GTPγS binding, agonist, radiometric	cell membranes	EC50	0.0209 µM
O=C(NCCCn1ccnc1)O[C@@H](Cn1ccnc1)c1ccc(F)cc1	CYP51	binding	–	Kd	0.087 µM
NC(=S)N/N=C1\C(=O)Nc2ccccc21	Tmem97	ligand displacement, radioligand	cell membranes	Ki	> 10 µM
C[C@@H]1Cc2ccccc2N1C(=O)NCCCCN(C)[C@@H]1Cc2cccc3[nH]c(=O)n(c23)C1	HTR2C	ligand displacement, radioligand	–	Ki	> 10 µM
COc1cc2c(CCNC(C)=O)c[nH]c2cc1I	MTNR1A	cAMP, agonist, TR-FRET	–	EC50	0.00661 µM
CC(C)Nc1ccnc(Nc2ccc(C(N)=O)cc2)n1	FLT3	enzyme activity, inhibitor	–	IC50	0.213 µM
CC(C)(C)[C@H](NC(=O)[C@H](CCONC(=N)N)NC(=O)Cc1ccc(CNC(=N)N)cc1)C(=O)N[C@@H](CCCCN)C(=O)NCc1ccc(C(=N)N)cc1	F2 trypsin-like site	enzyme activity, inhibitor	pH 8	Ki	61 µM
Cc1ccc(C(=O)Nc2ccc(Oc3cc4cnn(C)c4cc3-c3cn[nH]c3)c(F)c2)c(=O)n1-c1ccc(F)cc1	Tyrosine-protein kinase receptor Tie-1 (TIE1, Homo sapiens, UniProt P35590)	binding, competition with immobilised ligand	–	Kd	0.0009 µM
CCOC(=O)c1nc(N(C)CCc2cnccn2)ccc1Br	MTNR1A	cAMP, agonist, luciferase	–	EC50	0.0294 µM
O=C(NCCN1CCCCC1)c1ccc(OCCF)c(Br)c1	Tmem97	ligand displacement, radioligand	cell membranes	Ki	0.0428 µM
Cc1cc2nc3c(=O)[nH]c(=O)nc-3n(C[C@H](O)[C@H](O)[C@H](O)COP(=O)(O)OP(=O)(O)OC[C@H]3O[C@@H](n4cnc5c(N)ncnc54)[C@H](O)[C@@H]3O)c2cc1C	DNA topoisomerase 2-alpha (TOP2A, Homo sapiens, UniProt P11388)	binding	lysate	Kd	0.141 µM
COc1ccc2ncn(CCNC(C)=O)c2c1	MTNR1A	GTPγS binding, agonist, radiometric	cell membranes	EC50	2.19 µM
